# PPC-1+TRAIL kill: compounds killing PPC-1 cancer cells with TRAIL present, primary screen, TRAIL potentiator project, ATPLite luminescence, uHTS; AID 1443, 2008; PPC-1 cells + TRAIL, ATPLite viability luminescence; 220,000 tested, 0.41% active; cell killing (% activity), % at 4 µM or 5 µM;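 active means cell killing above 50% in the first pass at 4 µM, then a duplicate retest at 5 µM averaging 50% or more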;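 further: plate controls were cells with TRAIL plus DMSO for no effect and medium-only wells lacking cells for full effect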
# FLuc inh counter: firefly luciferase enzyme inhibitors, primary screen, artefact control for luciferase-based inhibitor screens, biochemical, luminescence, ATPLite; 10 min; inhibition, % at 10 µM; 200,000 tested, 1.5% active; AID 1006, 2008;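 active means inhibition above about 50% when tested at 10 µM, limit read from the data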
# Target sequence (P08659 whole entry, looked up): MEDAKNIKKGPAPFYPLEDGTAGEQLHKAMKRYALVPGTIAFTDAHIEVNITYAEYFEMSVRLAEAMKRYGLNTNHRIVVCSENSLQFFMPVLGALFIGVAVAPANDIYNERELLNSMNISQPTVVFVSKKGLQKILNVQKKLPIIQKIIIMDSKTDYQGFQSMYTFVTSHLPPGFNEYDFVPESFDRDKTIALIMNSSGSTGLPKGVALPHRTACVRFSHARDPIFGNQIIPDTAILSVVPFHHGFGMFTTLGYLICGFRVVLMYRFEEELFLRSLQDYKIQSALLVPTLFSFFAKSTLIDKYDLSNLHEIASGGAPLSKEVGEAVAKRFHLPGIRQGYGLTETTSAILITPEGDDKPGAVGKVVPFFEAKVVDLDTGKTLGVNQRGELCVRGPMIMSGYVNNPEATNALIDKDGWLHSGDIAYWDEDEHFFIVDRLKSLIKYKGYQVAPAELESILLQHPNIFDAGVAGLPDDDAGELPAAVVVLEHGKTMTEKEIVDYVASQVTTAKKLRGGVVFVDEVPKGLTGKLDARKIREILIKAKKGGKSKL
# TRAIL sens C8: viability loss with TRAIL in NB7+C8 cells, primary screen, TRAIL sensitizer project, cell-based, ATPlite luminescence; inhibition (viability loss, TRAIL sensitization), % at 10 µM; 360,000 tested, 1% active;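 active means compounds causing at least 50% loss of cell viability in the single-dose screen, relative to plate controls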
# FLuc stim CS: FLuc activators, initial screening, artefact control for FLuc-dependent activation tests, biochemical, ATPlite luminescence; Luciferin 4-monooxygenase (Photinus pyralis), P08659; ATPlite luciferase biochemical, 10 min; 0 = ATP-free wells, 1 = DMSO control; activation factor at 10 µM; 200,000 tested, under 10 active; AID 1027, 2008;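 active means luciferase activation factor, scaled between plate controls, of at least 2 with compound at 10 µM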
#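 Material: luciferase plus luciferin reagent, cell-free. Medium: PBS buffer for ATP. Also added: ATP substrate, dispensed from a 10.24 µM working solution in PBS. Doses: test compounds dosed from 2 mM stocks in 100% DMSO. Incubation: 10 min post-reagent at room temperature. Technique: light output (luminescence). Read-out basis: luminescence gain marking luciferase activators.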
# PPC-1 tox: cytotoxicity in PPC-1 cells, confirmation, cytotoxicity control for TRAIL apoptosis potentiator project, cell-based, ATP content luminescence | AID 1447, 2008 | shares compounds with PPC-1+TRAIL kill | 1,200 tested, 50% active | PPC-1 viability, ATPlite luminescence, overnight | cytotoxicity, % at 5 µM;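 active means reconfirmed compounds whose average cytotoxicity reaches 50% or more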;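 further: 0% = DMSO-treated cells and 100% = wells holding medium but no cells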
# Starred values were filed as active, the others as inactive; . = not tested or not shown. A selection: hits, their analogues and other compounds. The true share with any hit is near 1.5%.
SMILES,PPC-1+TRAIL kill,FLuc inh counter,TRAIL sens C8,FLuc stim CS,PPC-1 tox
CCOc1cc(/C=N/NC(=O)c2cc(-c3cccc(OC)c3)nc3ccccc23)ccc1O,.,.,25,.,.
O=C(/C=C/Nc1ccc(F)cc1F)c1ccco1,90*,97*,92*,0,89*
C(#Cc1ccccc1)C[N+]1(CC#Cc2ccccc2)CCCCC1,23,-3,32,1,.
CC(=O)N1C[C@H]2CON(C)[C@H]2C[C@H]1c1cccc(N2CCOCC2)c1,.,.,-16,.,.
Cc1nc2ccc(NC(=O)Cc3ccsc3)cc2s1,7,33,22,0.7,10
CSc1ccc(-c2nc(CN3CCCCC3c3cccnc3)c(C)o2)cc1 (configuration not stated),7,-1,-3,1,.
COc1cccc(C(=O)CN(C(=O)c2ccc(Cl)c(Cl)c2)N2C(=O)C3CCCCC3C2=O)c1 (configuration not stated),8,-10,-5,1.1,-7
Nc1ccccc1C#Cc1ccc([N+](=O)[O-])cc1,.,.,26,.,.
CCOC(=O)C(C)/C(C)=N/NC(N)=S (configuration not stated),37,0,7,1,.
COc1ccc(-n2c(SCC(=O)N3CCCCC3)nnc2-c2cccnc2)cc1,14,6,-5,0.9,-5
O=c1nc2c(O)cccn2c2c1c(=O)[nH]c1ccccc12,17,0,-10,1,.
CCc1cc(=O)oc2cc(C)cc(OCC(=O)NCCCN3CCOCC3)c12,.,.,-3,.,.
Cc1nc2ccc(-c3nc4ccccc4[nH]3)cc2[nH]1,40,77*,45,0.2,38
COc1ccc(N=Nc2nc3ccc(Br)cc3n2C)cc1,76*,84*,80*,0.2,72*
CNC(=S)N/N=C(\C)c1ccc(N2CCOCC2)cc1,8,14,17,0.9,2
Cc1onc(-c2ccccc2Cl)c1-c1nc(-c2ccccn2)no1,12,4,19,1,.
CN(C)c1cccc(C(=O)OCC(=O)Nc2nccs2)c1,14,8,-2,0.9,.
O=C(c1ccc(CSc2nc3ccncc3[nH]2)cc1)N1CCCCCC1,81*,.,81*,.,83*
CC(C)(C)c1ccc(C(=O)/C=C2\NC(=O)CS2)cc1,56*,89*,85*,0.1,57*
Cc1ccc(C(=O)ONc2ccc(N=NC(=O)c3ccccc3O)cc2)cc1,28,32,32,0.7,.
Cc1ccc2nc(N)nnc2c1,.,.,-13,.,.
O=C(O)CSc1nnc(NC(=O)c2ccc3c(c2)OCO3)s1,66*,91*,74*,0.1,67*
Cc1ccc(-c2nc3n(n2)Cc2ccccc2-3)cc1,75*,92*,86*,0.1,74*
O=C1C(=O)c2ccc(-c3ccccc3)cc2-c2ccccc21,97*,-5,93*,1,97*
C=CCn1c(SCC(=O)N(CCOC)c2c(N)n(CC(C)C)c(=O)[nH]c2=O)nc2ccccc21,.,.,-10,.,.
SMILES,PPC-1+TRAIL kill,FLuc inh counter,TRAIL sens C8,FLuc stim CS,PPC-1 tox
FC(F)(F)Oc1ccccc1C(c1nnnn1C1CCCC1)N1CCN(C/C=C/c2ccccc2)CC1 (configuration not stated),.,.,0,.,.
CCCCCCn1c(=O)n2n(c1=O)C[C@]1(OC(=O)NC3CC3)CN(S(=O)(=O)c3ccc(C)cc3)C[C@]1(O)C2,.,.,11,.,.
O=C1/C(=N\S(=O)(=O)c2cccs2)C([n+]2ccccc2)=C([O-])c2ccccc21,22,.,43,.,.
NC(=O)c1ccc(NC(=O)Cc2cccs2)cc1,.,.,0,.,.
CCCc1ccc2oc(C(=O)NCc3nnc(C)o3)c(C)c2c1,.,.,1,.,.
COc1ccc(C(=O)Nc2ccc(C)cn2)c(OC)c1,88*,95*,91*,0.1,88*
CCC(CC)NC(=O)Nc1cccc(C)c1C,-30,-2,-6,1,.
CCc1c(C)n2nc(C)cc2[nH]c1=O,14,1,-19,1,12
COCCn1c(C)cc(C2=NNC(=NC3CC3)SC2)c1C,89*,96*,78*,0,88*
Cc1ccc2nc(-c3ccccc3)cn2c1,90*,96*,90*,0,88*
Cc1cccc(NC(=O)c2nc[nH]c2C(=O)N2CCN(c3ccccc3)CC2)c1,.,.,4,.,.
Cc1ccc(S(=O)(=O)Cc2nc3ccccc3c(=O)[nH]2)cc1,8,-3,-6,1,.
Cc1ccc(/C=C/c2nc3ccccc3c(=O)[nH]2)cc1,93*,.,93*,.,92*
Cc1ccccc1NC(=O)N1c2ccccc2CC1C (configuration not stated),8,0,2,1,.
O=C1CN(C(=O)/C=C/c2ccc(Br)cc2)CCN1,.,.,-3,.,.
Cc1ccc(CNC(=O)/C=C/c2ccc(S(=O)(=O)N3CCOCC3)cc2)cc1,16,-2,1,1,.
O=C(COC(=O)CN1C(=O)c2ccccc2C1=O)Nc1ccc(S(=O)(=O)N2CCCC2)cc1,13,-11,38,1.1,16
CC1(C)N=C(N)N=C(N)N1c1ccc(F)cc1F,6,-8,-11,1.1,.
COc1ccc(C(=O)n2c(N)nc3ccccc32)cc1OC,.,.,7,.,.
O=C(N/N=C/c1cc(O)ccc1[N+](=O)[O-])c1ccc2c(c1)OCCO2,80*,.,89*,.,83*
C=CCNC(=O)/C(=C/c1cn(-c2ccccc2)nc1-c1cccc([N+](=O)[O-])c1)NC(=O)c1ccccc1,26,-4,15,1,.
Cc1ccc(/C=C/C(=O)c2ccc(N3CCOCC3)cc2)s1,80*,94*,73*,0.1,78*
CC1Oc2ccccc2N(CC(=O)Nc2ccc(F)cc2)C1=O (configuration not stated),.,.,2,.,.
COc1ccc(OC)c(NC(=O)CC2Oc3ccccc3NC2=O)c1 (configuration not stated),.,.,0,.,.
CCc1ccc2oc(-c3cccc(N)c3)nc2c1,47,86*,82*,0.1,48
Cc1cc(/C=N/Nc2nc(N)ncc2[N+](=O)[O-])c(C)n1-c1ccccc1F,76*,.,.,.,77*
O=C(Nc1ccc2[nH]ccc2c1)c1ccc(F)cc1,84*,.,88*,.,84*
O=C(c1ccc2c(c1)OCO2)N(c1ccc(Br)cc1)C1C=CS(=O)(=O)C1 (configuration not stated),.,.,7,.,.
O=C(Nc1ccc2c(c1)OCCO2)c1ccc2nccnc2c1,50,80*,68*,0.2,49

# Screening results as filed in PubChem.
